Test results as given in ChEMBL document CHEMBL5303300, “EUbOPEN Chemogenomics Library - Multiplex” (2023).
“And” between values parts separate entries of the source, which are not always exact repeats. Identical values can stand only once.

Key:
HEK-293T = experiment: Multiplex assay against HEK293T; assay type: toxicity, cell-based; conditions: human, number of replicates 2
Procedure, shortened: (§1)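 Cells were classed with CellPathfinder machine-learning gating, first as Hoechst high-intensity objects or normal cells, then (normal cells) as healthy, pyknosed or fragmented nuclei, and finally (pyknosed cells) as mitotic or apoptotic. Staining of live cells at seeding used Hoechst33342, BioTracker Green Microtubule Cytoskeleton Dye, MitoTracker Red and Annexin V Alexa Fluor 680, with imaging on a CQ1 microscope at 37°C and 5% CO2 after compound addition. Tubulin, mitochondrial-mass and membrane-permeability phenotypes are per cents of healthy-nucleus cells.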

U2OS = experiment: Multiplex assay against U2OS; assay type: toxicity, cell-based; conditions: human, number of replicates 2; procedure, shortened: as §1
[1] = 24 h, 1 µM, compound concentration 1 uM
[2] = 24 h, 10 µM, compound concentration 10 uM
[3] = 48 h, 1 µM, compound concentration 1 uM
[4] = 48 h, 10 µM, compound concentration 10 uM
[5] = 12 h, 1 µM, compound concentration 1 uM
[6] = 12 h, 10 µM, compound concentration 10 uM

Structure (SMILES): COc1cc(OC)cc(-c2cc3cnc(N)nc3nc2NC(=O)NC(C)(C)C)c1
- Population Mitochondria Different-Phenotype (%) (HEK-293T; [1]): 5% and 2% and 7%
- Population Mitotic Cells (%) (HEK-293T; [1]): 53% and 45% and 48% and 46%
- Population Normal (%) (HEK-293T; [1]): 89% and 91%
- Population Pyknosed Nuclei (%) (HEK-293T; [1]): 12% and 11% and 9%
- Population Tubulin-Different-Phenotype (%) (HEK-293T; [1]): 28% and 23% and 29% and 30%
- Total Cell Count (HEK-293T; [1]): 1161 and 950 and 940 and 952
- Population Apoptotic (%) (HEK-293T; [2]): 52% and 40% and 48%
- Population Fragmented Nuclei (%) (HEK-293T; [2]): 5% and 4% and 11% and 8%
- Population Healthy Nuclei (%) (HEK-293T; [2]): 85% and 88% and 78% and 82%
- Population Hoechst High Intensity Objects (%) (HEK-293T; [2]): 8% and 9%
- Population Membrane Permeable-Phenotype (%) (HEK-293T; [2]): 3% and 2% and 1%
- Population Mitochondria Different-Phenotype (%) (HEK-293T; [2]): 11% and 4% and 3%
- Population Mitotic Cells (%) (HEK-293T; [2]): 47% and 59% and 51%
- Population Normal (%) (HEK-293T; [2]): 91% and 90%
- Population Pyknosed Nuclei (%) (HEK-293T; [2]): 9% and 6% and 10%
- Population Tubulin-Different-Phenotype (%) (HEK-293T; [2]): 30% and 35% and 38% and 33%
- Total Cell Count (HEK-293T; [2]): 797 and 901 and 1521 and 1236
- Population Apoptotic (%) (HEK-293T; [3]): 16% and 24% and 25% and 17%
- Population Fragmented Nuclei (%) (HEK-293T; [3]): 13% [middle of 4 runs]
- Population Healthy Nuclei (%) (HEK-293T; [3]): 75% and 84% and 83% and 86%
- Population Hoechst High Intensity Objects (%) (HEK-293T; [3]): 8% and 7% and 10%
- Population Membrane Permeable-Phenotype (%) (HEK-293T; [3]): 6% and 3% and 4% and 2%
- Population Mitochondria Different-Phenotype (%) (HEK-293T; [3]): 0%
- Population Mitotic Cells (%) (HEK-293T; [3]): 83% and 75% and 82%
- Population Normal (%) (HEK-293T; [3]): 91% and 92% and 89%
- Population Pyknosed Nuclei (%) (HEK-293T; [3]): 2% and 3% and 4%
- Population Tubulin-Different-Phenotype (%) (HEK-293T; [3]): 12% and 9% and 13% and 16%
- Total Cell Count (HEK-293T; [3]): 3190 and 2284 and 2394 and 1901
- Population Apoptotic (%) (HEK-293T; [4]): 28% and 21% and 14%
- Population Fragmented Nuclei (%) (HEK-293T; [4]): 14% [middle of 4 runs]
- Population Healthy Nuclei (%) (HEK-293T; [4]): 85% and 87% and 73% and 82%
- Population Hoechst High Intensity Objects (%) (HEK-293T; [4]): 9% and 10%
- Population Membrane Permeable-Phenotype (%) (HEK-293T; [4]): 4% and 5% and 2%
- Population Mitochondria Different-Phenotype (%) (HEK-293T; [4]): 0% and 1%
- Population Mitotic Cells (%) (HEK-293T; [4]): 71% and 78% and 85%
- Population Normal (%) (HEK-293T; [4]): 90% and 89%
- Population Pyknosed Nuclei (%) (HEK-293T; [4]): 3% and 2%
- Population Tubulin-Different-Phenotype (%) (HEK-293T; [4]): 15% and 18% and 20%
- Total Cell Count (HEK-293T; [4]): 1964 and 1991 and 3775 and 2773
- Population Apoptotic (%) (U2OS; [5]): 80% [middle of 4 runs]
- Population Fragmented Nuclei (%) (U2OS; [5]): 11% and 5% and 6% and 4%
- Population Healthy Nuclei (%) (U2OS; [5]): 80% and 87% and 83% and 89%
- Population Hoechst High Intensity Objects (%) (U2OS; [5]): 0%
- Population Membrane Permeable-Phenotype (%) (U2OS; [5]): 2% and 0% and 1%
- Population Mitochondria Different-Phenotype (%) (U2OS; [5]): 0%
- Population Normal (%) (U2OS; [5]): 100%
- Population Pyknosed Nuclei (%) (U2OS; [5]): 7% and 6% and 10% and 5%
- Population Tubulin-Different-Phenotype (%) (U2OS; [5]): 52% and 94% and 55% and 80%
- Population Healthy Nuclei (%) (U2OS; [6]): 85% and 60% and 88% and 65%
- Population Hoechst High Intensity Objects (%) (U2OS; [6]): 0%
- Population Membrane Permeable-Phenotype (%) (U2OS; [6]): 6% [middle of 4 runs]
- Population Mitochondria Different-Phenotype (%) (U2OS; [6]): 0% and 4%
- Population Normal (%) (U2OS; [6]): 99% and 100%
- Population Pyknosed Nuclei (%) (U2OS; [6]): 10% and 15% and 6% and 9%
- Population Tubulin-Different-Phenotype (%) (U2OS; [6]): 64% [middle of 4 runs]
- Population Apoptotic (%) (U2OS; [1]): 60% and 84% and 50%
- Population Fragmented Nuclei (%) (U2OS; [1]): 3% and 1% and 2%
- Population Healthy Nuclei (%) (U2OS; [1]): 89% and 90% and 82% and 86%
- Population Hoechst High Intensity Objects (%) (U2OS; [1]): 1% and 0%
- Population Membrane Permeable-Phenotype (%) (U2OS; [1]): 0% and 3% and 1%
- Population Mitochondria Different-Phenotype (%) (U2OS; [1]): 1% and 0%
- Population Normal (%) (U2OS; [1]): 98% and 100%
- Population Pyknosed Nuclei (%) (U2OS; [1]): 6% and 8% and 14% and 11%
- Population Tubulin-Different-Phenotype (%) (U2OS; [1]): 56% and 85% and 53% and 83%
- Population Apoptotic (%) (U2OS; [2]): 54% [middle of 4 runs]
- Population Healthy Nuclei (%) (U2OS; [2]): 83% and 68% and 84% and 72%
- Population Hoechst High Intensity Objects (%) (U2OS; [2]): 0%
- Population Membrane Permeable-Phenotype (%) (U2OS; [2]): 4% [middle of 4 runs]
- Population Mitochondria Different-Phenotype (%) (U2OS; [2]): 1% and 8% and 0%
- Population Normal (%) (U2OS; [2]): 100%
- Population Pyknosed Nuclei (%) (U2OS; [2]): 10% and 16% and 9% and 13%
- Population Tubulin-Different-Phenotype (%) (U2OS; [2]): 62% [middle of 4 runs]
- Population Apoptotic (%) (U2OS; [3]): 50% and 84% and 60% and 74%
- Population Fragmented Nuclei (%) (U2OS; [3]): 3% and 2% and 4%
- Population Healthy Nuclei (%) (U2OS; [3]): 86% and 88% and 92%
- Population Hoechst High Intensity Objects (%) (U2OS; [3]): 0%
- Population Membrane Permeable-Phenotype (%) (U2OS; [3]): 1% and 0%
- Population Mitochondria Different-Phenotype (%) (U2OS; [3]): 0% and 1%
- Population Normal (%) (U2OS; [3]): 100%
- Population Pyknosed Nuclei (%) (U2OS; [3]): 10% and 8% and 4% and 7%
- Population Tubulin-Different-Phenotype (%) (U2OS; [3]): 70% and 90% and 59% and 84%
- Population Apoptotic (%) (U2OS; [4]): 48% and 69% and 66% and 78%
- Population Healthy Nuclei (%) (U2OS; [4]): 87% and 68% and 86% and 64%
- Population Hoechst High Intensity Objects (%) (U2OS; [4]): 0%
- Population Membrane Permeable-Phenotype (%) (U2OS; [4]): 2% and 9%
- Population Mitochondria Different-Phenotype (%) (U2OS; [4]): 0% and 3% and 1%
- Population Mitotic Cells (%) (U2OS; [4]): 33% [middle of 4 runs]
- Population Normal (%) (U2OS; [4]): 100% and 99%
- Population Pyknosed Nuclei (%) (U2OS; [4]): 10% and 16% and 17%
- Population Tubulin-Different-Phenotype (%) (U2OS; [4]): 67% [middle of 4 runs]
